These results are taken from ChEMBL document CHEMBL1129296, “Cardioselective antiischemic ATP-sensitive potassium channel openers. 4. Structure-activity studies on benzopyranylcyanoguanidines: replacement of the benzopyran portion” (J Med Chem, 1996).

What all share (format): functional
Assay [1] is described as follows: Ratio between Antiischemic potency to Vasorelaxant potency. The essentials:
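Cardioselectivity was taken as the ratio of two values. The first is the EC25 for a 25% increase in time to contracture, in globally ischemic isolated perfused rat hearts. The second is the IC50 for relaxation of methoxamine-contracted rat aorta.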

The species named for assay [2] is Rattus norvegicus. The assay can be described thus: Antiischemic potency was determined for increase in time to contracture by 25% in globally ischemic rat hearts. The gist of the method:
(§1)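 Isolated rat hearts were perfused, then subjected to total global ischemia. Contracture onset was taken as the time for end diastolic pressure to rise 5 mmHg above baseline. EC25 is the concentration that raises time to contracture by 25%.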

The species entered for assay [3] is Rattus norvegicus. The assay can be described thus: Antiischemic potency was determined at 10 uM for increase in time to contracture by 25% in globally ischemic rat hearts.
Assay [4] is filed under the species Rattus norvegicus. The assay can be described thus: Vasorelaxant potency was determined for inhibition of methoxamine contracted rat aorta. The gist of the method:
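Vasorelaxation was measured in rat aorta precontracted with methoxamine. IC50 is the concentration giving relaxation of the contraction.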

Assay [5] is filed under the species Rattus norvegicus. The assay is described as follows: Antiischemic potency for increase in time to contracture by 25% in globally ischemic rat hearts. The gist of the method: as §1

A word on the EC25: it is the concentration needed for an effect of 25%. Lower therefore signals an effect from little substance. Broadly, the IC50 is the concentration that gives 50% inhibition. Low readings indicate inhibition by little substance, high ones a need for much substance. Take `CC(C)(C)c1ccc(C#N)cc1NC(=O)Nc1cccnc1`: in assay [1], the Ratio was 1.2. The same compound showed an EC25 in assay [2] of 29.7 µM. In assay [3], the “Increase in time to contracture” value is given as 25%. Half-maximal inhibition in assay [4] (IC50) required 25.7 µM.

Take `CC(C)(C)c1ccc(C#N)cc1NC(=O)Nc1ccncc1`: the “Increase in time to contracture” value in assay [3] is 14%. The compound further registered an IC50 in assay [4] of 7.8 µM.

On to `CC1(C)CN(C(=O)Nc2cccnc2)c2cc(C#N)ccc21`, for which, in assay [1], the Ratio was found to be 18.8. This compound had an EC25 in assay [2] of 28.3 µM. Moreover, the midpoint of inhibition in assay [4], the IC50, lay at 1.5 µM.

In the case of `CC(C)(C)c1ccc(C#N)cc1NC(=O)Nc1ccc(Cl)nc1`, in assay [1], the Ratio came to 12. The same compound came in with a 25% effect concentration (EC25) in assay [2] of 19.2 µM. This compound also had an IC50 in assay [4] of 1.6 µM.

Consider `CC(C)(C)c1ccc(C#N)cc1/N=C(/NC#N)Nc1cccnc1`, for which the “Increase in time to contracture” value in assay [3] is 16%. This compound had an IC50 in assay [4] of 1.2 µM.

As to `CC(C)(C)c1ccc(C#N)cc1NC(=O)Nc1cncnc1`, in assay [3], the “Increase in time to contracture” value stood at 2%. In assay [4], half-maximal inhibition (IC50) was put at 12.4 µM.

With `CC(C)(C)c1ccc(C#N)cc1NC(=O)Nc1ccccc1`, the Ratio in assay [1] turned out to be 19.9. The compound further had an EC25 in assay [2] of 33.8 µM. The compound also registered an IC50 in assay [4] of 1.7 µM.

Usually Inhibition stands for the percentage by which the read-out fell short of the control. In turn, `Cc1ccc(S(=O)(=O)Nc2ccc(C#N)cc2NC(=O)Nc2cccnc2)cc1` came in with an Inhibition in assay [5] of 0%. This compound showed an IC50 in assay [4] of over 100 µM.

As to `CC(C)(C)c1ccc(C#N)cc1NC(=O)Nc1cnccn1`, the Ratio in assay [1] is 0.77. Further, the concentration for an effect of 25% (EC25) in assay [2] was determined as 11.9 µM. For the same compound, the IC50 in assay [4] is 15.3 µM.

Consider `CC1(C)CC(NC(=O)Nc2ccccc2)c2cc(C#N)ccc21` (centres undefined), for which the Ratio in assay [1] is 7.2. In addition, it took 9.4 µM to reach the 25% level in assay [2] (EC25). The IC50 in assay [4] was determined as 1.3 µM.

Regarding `CC(C)(C)c1ccc(C#N)cc1NC(=O)Nc1ccccn1`, the “Increase in time to contracture” value in assay [3] is 25%. This compound yielded an IC50 in assay [4] of 25.7 µM.

`CC1(C)CCN(C(=O)Nc2ccccc2)c2cc(C#N)ccc21`: the Ratio in assay [1] was 3.9. For the same compound, in assay [2], it took 26 µM to reach the 25% level (EC25). In assay [4], this compound gave an IC50 of 6.7 µM.

In the case of `CC1(C)Oc2ccc(C#N)cc2[C@@H](/N=C(\NC#N)Nc2ccccc2)[C@@H]1O`, the Ratio in assay [1] was 7.9. It took 11 µM to reach the 25% level in assay [2] (EC25). The same compound showed an IC50 in assay [4] of 1.4 µM.

In turn, `N#Cc1ccc(Oc2ccccc2)c(NC(=O)Nc2cccnc2)c1` had an EC25 in assay [2] of 2 µM. Besides, in assay [4], the half-inhibitory concentration (IC50) was 1 µM.

`N#Cc1ccc(-c2ccccc2)c(NC(=O)Nc2cccnc2)c1`: the EC25 in assay [2] stood at 12 µM. Further, half-maximal inhibition in assay [4] (IC50) was put at 22.8 µM.
